This is an account of results in ChEMBL document CHEMBL5696442, “Discovery of type II inhibitors of TGFβ-activated kinase 1 (TAK1) and mitogen-activated protein kinase kinase kinase kinase 2 (MAP4K2)” (J Med Chem, 2015).

The target of test [1] is Ribosomal protein S6 kinase alpha-1 (Homo sapiens) (UniProt Q15418). Put plainly: Inhibition of RSK1 domain2 Lys2 labeling site in human A-375 cells at 5 uM by KiNativ Profiling analysis relative to control. Type of test: cell-based. The essentials:
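Live A375 melanoma cells treated with compound at 5 or 0.5 μM, then lysed. Lysate kinases were labeled with a lysine-reactive ATP or ADP-biotin probe. Inhibition was read as protection of labeling sites from the probe.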

The target of test [2] is Protein kinase C beta type (Homo sapiens) (UniProt P05771). Put plainly: Inhibition of PKCb Lys2 labeling site in human A-375 cells at 5 uM by KiNativ Profiling analysis relative to control. Type of test: cell-based.
Test [3] has as its target Tyrosine-protein kinase JAK1 (Homo sapiens) (UniProt P23458). Put plainly: Inhibition of JAK1 in human A-375 cells at 5 uM by KiNativ Profiling analysis relative to control. Format: cell-based.
The target of test [4] is Serine/threonine-protein kinase WNK2 (Homo sapiens) (UniProt Q9Y3S1). In words: Inhibition of Wnk2 ATP Loop labeling site in human A-375 cells at 0.05 uM by KiNativ Profiling analysis relative to control. Type of test: cell-based.
Test [5] deals with Mitogen-activated protein kinase kinase kinase 1 (Homo sapiens) (UniProt Q13233). Put plainly: Inhibition of MAP3K1 Lys2 labeling site in human A-375 cells at 0.05 uM by KiNativ Profiling analysis relative to control. Format: cell-based.
Test [6] deals with Tyrosine-protein kinase ABL1 (Homo sapiens, UniProt P00519). In words: Inhibition of ABL ACT labeling site in human A-375 cells at 0.5 uM by KiNativ Profiling analysis relative to control. Format: cell-based. The essentials: (§1)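 Intact A375 melanoma cells were treated with compound at 5 or 0.5 μM, then lysed. Lysate kinases were labeled with a lysine-reactive ATP or ADP-biotin probe (KiNativ). Inhibition is read as protection of each kinase labeling site from probe labeling.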

Test [7] addresses Serine/threonine-protein kinase 26 (Homo sapiens) (UniProt Q9P289). In words: Inhibition of MST4 Lys2 labeling site in human A-375 cells at 0.5 uM by KiNativ Profiling analysis relative to control. Type of test: cell-based.
The target in test [8] is Tyrosine-protein kinase JAK1 (Homo sapiens) (UniProt P23458). Put plainly: Inhibition of JAK1 domain2 ACT labeling site in human A-375 cells at 5 uM by KiNativ Profiling analysis relative to control. Format: cell-based.
Test [9] addresses T1, Serine/threonine-protein kinase NLK (Homo sapiens) (UniProt Q9UBE8).
T1 sequence (whole entry): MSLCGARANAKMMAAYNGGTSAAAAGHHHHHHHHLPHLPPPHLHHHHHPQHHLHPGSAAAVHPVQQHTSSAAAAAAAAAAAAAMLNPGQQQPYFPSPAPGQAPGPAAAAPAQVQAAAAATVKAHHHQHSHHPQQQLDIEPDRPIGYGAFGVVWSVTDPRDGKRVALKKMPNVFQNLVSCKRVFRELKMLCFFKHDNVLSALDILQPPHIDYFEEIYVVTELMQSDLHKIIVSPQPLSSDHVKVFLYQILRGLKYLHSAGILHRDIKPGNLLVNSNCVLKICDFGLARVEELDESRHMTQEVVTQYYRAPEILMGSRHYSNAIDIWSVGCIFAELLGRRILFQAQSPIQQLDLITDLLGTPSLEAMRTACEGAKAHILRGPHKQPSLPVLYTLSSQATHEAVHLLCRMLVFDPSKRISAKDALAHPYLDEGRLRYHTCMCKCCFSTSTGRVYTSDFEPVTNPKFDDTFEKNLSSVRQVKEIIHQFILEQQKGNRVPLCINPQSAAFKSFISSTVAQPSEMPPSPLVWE
Put plainly: Inhibition of NLK Lys2 labeling site in human A-375 cells at 0.5 uM by KiNativ Profiling analysis relative to control. Format: cell-based.

The target in test [10] is T2, Phosphatidylinositol 5-phosphate 4-kinase type-2 gamma (Homo sapiens) (UniProt Q8TBX8).
T2 sequence (whole entry): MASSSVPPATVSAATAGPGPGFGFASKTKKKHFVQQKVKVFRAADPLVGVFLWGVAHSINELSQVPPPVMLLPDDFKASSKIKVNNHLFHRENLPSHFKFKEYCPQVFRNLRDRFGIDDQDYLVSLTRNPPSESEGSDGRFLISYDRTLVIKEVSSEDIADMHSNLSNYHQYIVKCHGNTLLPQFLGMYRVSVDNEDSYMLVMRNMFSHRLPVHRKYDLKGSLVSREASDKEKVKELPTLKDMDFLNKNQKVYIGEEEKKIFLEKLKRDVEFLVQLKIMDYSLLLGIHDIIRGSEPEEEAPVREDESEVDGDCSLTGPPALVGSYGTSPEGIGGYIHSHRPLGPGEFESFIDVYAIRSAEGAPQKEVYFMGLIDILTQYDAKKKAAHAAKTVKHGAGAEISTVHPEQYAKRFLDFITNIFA
In words: Inhibition of PIP4K2C ATP labeling site harbouring VKELPTLK in human A-375 cells at 0.5 uM by KiNativ Profiling analysis relative to control. Format: cell-based. In short, it runs like this:
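Live A375 melanoma cells were treated with compound at 5 or 0.5 μM, then lysed. Lysates were labeled with a lysine-reactive ATP or ADP-biotin probe. Read-out was the compound's protection of kinase labeling sites from probe labeling (KiNativ).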

Test [11] addresses Cyclin-dependent kinase 16 (Homo sapiens) (UniProt Q00536). In words: Inhibition of PFTAIRE1 Lys1 labeling site in human A-375 cells at 0.5 uM by KiNativ Profiling analysis relative to control. Format: cell-based.
The target in test [12] is Serine/threonine-protein kinase Chk2 (Homo sapiens) (UniProt O96017). In words: Inhibition of CHK2 Lys1 labeling site in human A-375 cells at 0.05 uM by KiNativ Profiling analysis relative to control. Format: cell-based.
Test [13] has as its target Tyrosine-protein kinase ABL2 (Homo sapiens, UniProt P42684). Put plainly: Inhibition of ARG Lys1 labeling site in human A-375 cells at 5 uM by KiNativ Profiling analysis relative to control. Format: cell-based. In short, it runs like this:
as §1

Test [14] has as its target TRAF2 and NCK-interacting protein kinase (Homo sapiens) (UniProt Q9UKE5). Put plainly: Inhibition of ZC2 Lys2 labeling site in human A-375 cells at 0.5 uM by KiNativ Profiling analysis relative to control. Type of test: cell-based.
In test [15] the target is Mitogen-activated protein kinase kinase kinase kinase 4 (Homo sapiens, UniProt O95819). Put plainly: Inhibition of ZC1 Lys2 labeling site in human Huh-7 cell lysate at 1 uM by KiNativ Profiling analysis relative to control. Format: subcellular.

Chain of Tyrosine-protein kinase JAK1 (Homo sapiens) (P23458 whole entry, the tested form may be a part): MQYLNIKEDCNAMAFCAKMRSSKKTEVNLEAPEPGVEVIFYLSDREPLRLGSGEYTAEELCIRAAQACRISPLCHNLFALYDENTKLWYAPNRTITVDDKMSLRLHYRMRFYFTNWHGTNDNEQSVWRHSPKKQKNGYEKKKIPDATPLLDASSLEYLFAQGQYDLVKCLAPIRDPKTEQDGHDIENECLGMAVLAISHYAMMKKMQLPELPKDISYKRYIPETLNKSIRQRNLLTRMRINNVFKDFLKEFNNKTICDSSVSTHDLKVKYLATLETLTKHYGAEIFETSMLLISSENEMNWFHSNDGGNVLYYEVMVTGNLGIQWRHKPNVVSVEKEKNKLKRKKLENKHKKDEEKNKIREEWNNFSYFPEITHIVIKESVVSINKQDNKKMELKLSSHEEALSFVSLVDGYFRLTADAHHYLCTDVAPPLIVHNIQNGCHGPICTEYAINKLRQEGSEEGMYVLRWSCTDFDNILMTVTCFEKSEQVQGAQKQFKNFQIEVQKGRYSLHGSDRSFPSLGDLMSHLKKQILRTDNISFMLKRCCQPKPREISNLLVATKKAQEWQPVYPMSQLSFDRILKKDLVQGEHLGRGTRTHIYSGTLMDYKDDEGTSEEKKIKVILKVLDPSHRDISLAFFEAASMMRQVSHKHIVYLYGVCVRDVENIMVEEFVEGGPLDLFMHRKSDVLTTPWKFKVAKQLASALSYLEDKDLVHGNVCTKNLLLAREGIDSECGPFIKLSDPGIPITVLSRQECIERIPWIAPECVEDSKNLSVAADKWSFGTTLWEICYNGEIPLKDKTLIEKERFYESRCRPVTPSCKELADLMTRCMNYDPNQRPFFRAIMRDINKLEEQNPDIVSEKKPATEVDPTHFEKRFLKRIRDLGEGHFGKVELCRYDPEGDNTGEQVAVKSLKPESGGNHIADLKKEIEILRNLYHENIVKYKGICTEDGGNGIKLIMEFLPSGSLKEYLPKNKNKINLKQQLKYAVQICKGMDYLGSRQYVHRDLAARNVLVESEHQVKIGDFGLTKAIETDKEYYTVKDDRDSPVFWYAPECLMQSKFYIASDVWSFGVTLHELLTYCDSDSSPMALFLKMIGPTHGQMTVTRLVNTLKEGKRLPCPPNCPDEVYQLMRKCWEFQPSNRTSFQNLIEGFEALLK
Chain of Tyrosine-protein kinase ABL1 (P00519 whole entry): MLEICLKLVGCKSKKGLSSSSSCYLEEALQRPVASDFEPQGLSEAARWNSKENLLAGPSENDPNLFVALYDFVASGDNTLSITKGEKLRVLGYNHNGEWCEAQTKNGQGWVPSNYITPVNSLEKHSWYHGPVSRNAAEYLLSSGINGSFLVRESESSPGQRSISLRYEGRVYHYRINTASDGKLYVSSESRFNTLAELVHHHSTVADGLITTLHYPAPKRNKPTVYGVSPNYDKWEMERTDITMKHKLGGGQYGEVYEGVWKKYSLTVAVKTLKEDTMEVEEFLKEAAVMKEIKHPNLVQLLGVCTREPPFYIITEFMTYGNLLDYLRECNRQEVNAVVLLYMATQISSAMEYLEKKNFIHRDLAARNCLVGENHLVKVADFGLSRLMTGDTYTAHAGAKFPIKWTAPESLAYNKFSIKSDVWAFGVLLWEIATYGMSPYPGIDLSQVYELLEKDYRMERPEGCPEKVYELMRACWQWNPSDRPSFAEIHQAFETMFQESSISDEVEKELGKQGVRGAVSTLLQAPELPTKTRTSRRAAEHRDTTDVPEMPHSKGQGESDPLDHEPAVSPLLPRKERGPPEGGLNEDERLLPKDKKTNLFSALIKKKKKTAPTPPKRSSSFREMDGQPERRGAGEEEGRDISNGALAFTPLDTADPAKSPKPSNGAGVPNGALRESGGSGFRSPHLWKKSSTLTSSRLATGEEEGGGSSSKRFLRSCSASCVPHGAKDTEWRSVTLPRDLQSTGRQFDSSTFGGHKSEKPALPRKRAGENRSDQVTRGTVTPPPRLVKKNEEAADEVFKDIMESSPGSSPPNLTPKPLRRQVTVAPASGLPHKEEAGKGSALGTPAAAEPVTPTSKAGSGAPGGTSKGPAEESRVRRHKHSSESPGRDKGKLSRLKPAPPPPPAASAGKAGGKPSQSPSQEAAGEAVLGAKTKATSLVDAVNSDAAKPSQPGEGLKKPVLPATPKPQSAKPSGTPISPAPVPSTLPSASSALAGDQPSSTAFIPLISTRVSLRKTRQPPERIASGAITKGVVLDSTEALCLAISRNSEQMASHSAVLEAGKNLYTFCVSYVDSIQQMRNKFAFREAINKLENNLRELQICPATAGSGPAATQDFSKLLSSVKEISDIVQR
Chain of TRAF2 and NCK-interacting protein kinase (Homo sapiens) (Q9UKE5 whole entry, looked up): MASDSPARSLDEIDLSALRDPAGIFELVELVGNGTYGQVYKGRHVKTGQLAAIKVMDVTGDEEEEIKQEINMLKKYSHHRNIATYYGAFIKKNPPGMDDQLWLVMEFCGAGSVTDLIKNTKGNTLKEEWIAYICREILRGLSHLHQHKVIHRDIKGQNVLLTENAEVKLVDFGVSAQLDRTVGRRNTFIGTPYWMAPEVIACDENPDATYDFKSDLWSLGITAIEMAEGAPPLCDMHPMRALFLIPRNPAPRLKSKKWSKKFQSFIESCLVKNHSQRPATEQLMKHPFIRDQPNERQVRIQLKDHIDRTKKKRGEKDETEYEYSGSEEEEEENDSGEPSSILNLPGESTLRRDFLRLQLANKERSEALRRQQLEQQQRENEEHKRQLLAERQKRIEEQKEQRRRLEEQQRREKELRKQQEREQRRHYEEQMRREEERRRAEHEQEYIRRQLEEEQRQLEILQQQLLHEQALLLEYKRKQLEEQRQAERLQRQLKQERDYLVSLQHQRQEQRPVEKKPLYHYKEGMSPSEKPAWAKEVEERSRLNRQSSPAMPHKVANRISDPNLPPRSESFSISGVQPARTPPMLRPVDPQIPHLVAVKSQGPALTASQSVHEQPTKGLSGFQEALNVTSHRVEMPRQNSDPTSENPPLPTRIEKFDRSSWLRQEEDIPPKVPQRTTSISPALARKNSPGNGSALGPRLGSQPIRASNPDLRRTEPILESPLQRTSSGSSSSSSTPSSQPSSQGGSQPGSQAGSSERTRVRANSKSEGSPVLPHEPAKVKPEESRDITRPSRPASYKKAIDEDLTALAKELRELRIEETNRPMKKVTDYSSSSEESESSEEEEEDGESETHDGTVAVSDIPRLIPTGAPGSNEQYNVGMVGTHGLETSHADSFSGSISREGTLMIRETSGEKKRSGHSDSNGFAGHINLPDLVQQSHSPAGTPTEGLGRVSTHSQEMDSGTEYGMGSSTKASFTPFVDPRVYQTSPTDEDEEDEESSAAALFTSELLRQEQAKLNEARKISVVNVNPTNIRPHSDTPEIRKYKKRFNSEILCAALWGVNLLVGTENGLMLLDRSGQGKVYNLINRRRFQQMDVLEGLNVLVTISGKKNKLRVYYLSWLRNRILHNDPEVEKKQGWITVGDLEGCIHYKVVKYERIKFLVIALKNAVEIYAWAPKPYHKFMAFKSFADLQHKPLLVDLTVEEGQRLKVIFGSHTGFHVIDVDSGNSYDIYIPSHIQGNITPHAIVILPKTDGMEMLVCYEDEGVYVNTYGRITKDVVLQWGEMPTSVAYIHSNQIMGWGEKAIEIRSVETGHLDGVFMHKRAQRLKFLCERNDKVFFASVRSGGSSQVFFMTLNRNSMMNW
Chain of Protein kinase C beta type (Homo sapiens) (P05771 2-671 limits assumed): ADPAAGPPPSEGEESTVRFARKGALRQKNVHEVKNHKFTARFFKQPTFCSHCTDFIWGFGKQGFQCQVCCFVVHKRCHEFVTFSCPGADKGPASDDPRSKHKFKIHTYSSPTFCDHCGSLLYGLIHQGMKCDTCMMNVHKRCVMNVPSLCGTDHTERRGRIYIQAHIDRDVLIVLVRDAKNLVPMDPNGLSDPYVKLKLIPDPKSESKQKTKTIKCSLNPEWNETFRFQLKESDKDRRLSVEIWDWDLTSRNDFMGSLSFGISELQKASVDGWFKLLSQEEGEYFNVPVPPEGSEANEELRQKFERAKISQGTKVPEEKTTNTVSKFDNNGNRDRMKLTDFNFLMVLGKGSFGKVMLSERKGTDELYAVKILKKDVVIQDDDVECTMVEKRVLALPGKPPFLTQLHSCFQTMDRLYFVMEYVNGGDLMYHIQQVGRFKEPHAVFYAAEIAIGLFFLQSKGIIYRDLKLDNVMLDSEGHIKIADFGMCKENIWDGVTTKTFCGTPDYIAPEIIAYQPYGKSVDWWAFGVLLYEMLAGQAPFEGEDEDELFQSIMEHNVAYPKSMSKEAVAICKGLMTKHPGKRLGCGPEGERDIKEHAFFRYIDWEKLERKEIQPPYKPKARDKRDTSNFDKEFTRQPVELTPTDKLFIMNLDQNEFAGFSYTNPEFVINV
Chain of Serine/threonine-protein kinase 26 (Homo sapiens) (Q9P289 2-416 limits assumed): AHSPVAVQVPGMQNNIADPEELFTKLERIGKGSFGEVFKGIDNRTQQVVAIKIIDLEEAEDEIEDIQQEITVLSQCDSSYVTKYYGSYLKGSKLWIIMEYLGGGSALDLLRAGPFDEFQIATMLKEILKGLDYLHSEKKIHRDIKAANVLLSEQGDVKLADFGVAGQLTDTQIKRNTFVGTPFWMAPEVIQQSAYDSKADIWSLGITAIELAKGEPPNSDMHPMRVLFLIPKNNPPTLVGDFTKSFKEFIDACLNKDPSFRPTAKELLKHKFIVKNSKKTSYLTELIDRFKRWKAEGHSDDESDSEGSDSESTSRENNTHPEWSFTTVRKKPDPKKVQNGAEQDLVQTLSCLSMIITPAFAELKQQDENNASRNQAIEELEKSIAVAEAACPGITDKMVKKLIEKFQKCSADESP

For the compound `CCN1CCN(Cc2ccc(NC(=O)c3ccc(C)c(/C=C/c4cnc5[nH]ccc5c4OC)c3)cc2C(F)(F)F)CC1`, the inhibition was 3.9% in test [1]; 50.2% in test [2]; 27% in [3]; 5% in test [4]; 23.1% in [5]; > 98% in test [6]. Besides, the inhibition in [7] came to 9.8%; in [8], 69.2%; in test [9], 27.3%; in [10], 9.2%; in [11], 11.9%; in test [12], 2.9%. Moreover, the inhibition in test [13] is > 90%; in [14], 48.1%.
For `CNc1cc(Oc2cc(C(=O)Nc3cc(-n4cnc(C)c4)cc(C(F)(F)F)c3)ccc2C)ncn1`, the inhibition in [15] is 24.1%.
Take `CCN1CCN(Cc2ccc(NC(=O)c3ccc(C)c(Oc4ccnc5[nH]ccc45)c3)cc2C(F)(F)F)CC1`: the inhibition in test [1] is 1.8%; in test [2] it was 51%; in test [3], 3.9%; in [4], 2.4%; in [5] it was 16.8%; in test [6], > 98%. In addition, the inhibition is 12.5% in test [7]; 95.4% in test [8]; 3.1% in test [9]; -1.8% in test [10]; 41.3% in test [11]; -1.9% in [12]. Moreover, the inhibition in [13] amounted to 86.8%; in test [14], 70.8%.
With `CNc1cc(Oc2cc(C(=O)Nc3cc(N4CCN(C)CC4)cc(C(F)(F)F)c3)ccc2C)ncn1`, the inhibition in [15] worked out at 2.7%.

As usually defined, the inhibition is the relative decrease from the control value, in per cent.
